pKi: −log10 of the molar value. Bounds are passed on as bounds.

For orientation: pKi means the Ki on a negative log10 scale, so that one unit is a factor of ten.

For experiment [1], the target named is Neuronal acetylcholine receptor subunit alpha-7 (Rattus norvegicus, UniProt Q05941). Kind of experiment: Displacement of [125I]-alpha-Bungarotoxin from alpha7 nAChR rat cortical membranes by gamma counting. In kind it is cell membranes, Membrane. The method, boiled down: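 Rat cortex membranes, prepared by twice-repeated homogenisation and high-speed centrifugation, were pre-incubated with compound for 30 min at r.t. Filtered on PEI-soaked GF/C filters and gamma counted. Ki from three independent competition experiments, fitted together with three saturation experiments by non-linear least squares (LIGAND).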

Experiment [2] deals with Muscarinic acetylcholine receptor M3 (Homo sapiens) (UniProt P20309). Kind of experiment: Displacement of [3H]quinuclidinyl benzylate from human muscarinic M3 receptor expressed in CHO cells at 10 uM. In kind it is cell-based. Background: Displacement assays read how much labelled ligand stays bound in the presence of the test substance.
Experiment [3] concerns the target T1, Muscarinic acetylcholine receptor M5 (Homo sapiens) (UniProt P08912).
T1 sequence (whole entry): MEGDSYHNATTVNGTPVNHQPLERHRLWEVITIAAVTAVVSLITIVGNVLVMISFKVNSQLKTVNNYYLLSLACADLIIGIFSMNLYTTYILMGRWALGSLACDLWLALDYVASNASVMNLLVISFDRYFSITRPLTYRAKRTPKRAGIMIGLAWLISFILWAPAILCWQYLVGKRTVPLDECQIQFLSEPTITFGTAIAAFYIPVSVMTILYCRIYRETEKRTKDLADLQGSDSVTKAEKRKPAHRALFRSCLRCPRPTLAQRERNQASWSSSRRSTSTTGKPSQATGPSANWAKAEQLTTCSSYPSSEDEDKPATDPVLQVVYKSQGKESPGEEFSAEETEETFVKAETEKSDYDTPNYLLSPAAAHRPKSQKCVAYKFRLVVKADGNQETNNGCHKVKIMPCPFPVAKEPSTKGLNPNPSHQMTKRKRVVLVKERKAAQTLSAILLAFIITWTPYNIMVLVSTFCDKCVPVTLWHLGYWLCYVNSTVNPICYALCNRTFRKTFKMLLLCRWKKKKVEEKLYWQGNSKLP
Kind of experiment: Displacement of [3H]quinuclidinyl benzylate from human muscarinic M5 receptor expressed in CHO cells at 10 uM. In kind it is cell-based. An outline of the steps: (§1)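 Single-concentration preliminary screen on membranes of transfected CHO cells expressing human M2 or M5 receptors, labelled with [3H]quinuclidinyl benzylate. Read-out was percent inhibition of radioligand binding.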

Experiment [4] addresses T2, Muscarinic acetylcholine receptor M1 (Homo sapiens) (UniProt P11229).
T2 sequence (whole entry): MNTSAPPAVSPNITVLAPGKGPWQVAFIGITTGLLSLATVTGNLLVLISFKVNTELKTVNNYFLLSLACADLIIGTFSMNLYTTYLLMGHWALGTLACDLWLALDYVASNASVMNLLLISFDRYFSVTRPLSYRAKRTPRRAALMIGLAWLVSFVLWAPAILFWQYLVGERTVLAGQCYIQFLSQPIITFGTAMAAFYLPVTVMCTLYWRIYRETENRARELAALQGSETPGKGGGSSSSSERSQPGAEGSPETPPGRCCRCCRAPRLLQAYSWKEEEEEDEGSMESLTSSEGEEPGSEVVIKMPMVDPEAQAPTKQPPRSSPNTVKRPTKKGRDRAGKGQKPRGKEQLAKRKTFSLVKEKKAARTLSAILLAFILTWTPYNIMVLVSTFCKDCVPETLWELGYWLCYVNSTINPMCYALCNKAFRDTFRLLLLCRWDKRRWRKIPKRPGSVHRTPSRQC
Kind of experiment: Displacement of [3H]quinuclidinyl benzylate from human muscarinic M1 receptor expressed in CHO cells at 10 uM. In kind it is cell-based.

The target of experiment [5] is Neuronal acetylcholine receptor; alpha4/beta2 (Rattus norvegicus, UniProt P09483+P12390). Kind of experiment: Displacement of [3H]epibatidine from alpha4beta2 nAChR in rat cortical membranes by beta counting. In kind it is cell membranes, Membrane. The method, boiled down: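 Rat cortex membranes were washed twice by homogenisation in pH 7.4 phosphate/1 M NaCl/EDTA/EGTA/PMSF buffer and 60,000g spins, then resuspended in pH 7 Tris buffer. Nonspecific binding used 100 nM epibatidine. Filtered on PEI-soaked GF/C. Ki from three independent competition curves (LIGAND).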

Experiment [6] deals with T3, Muscarinic acetylcholine receptor M4 (Homo sapiens) (UniProt P08173).
T3 sequence (whole entry): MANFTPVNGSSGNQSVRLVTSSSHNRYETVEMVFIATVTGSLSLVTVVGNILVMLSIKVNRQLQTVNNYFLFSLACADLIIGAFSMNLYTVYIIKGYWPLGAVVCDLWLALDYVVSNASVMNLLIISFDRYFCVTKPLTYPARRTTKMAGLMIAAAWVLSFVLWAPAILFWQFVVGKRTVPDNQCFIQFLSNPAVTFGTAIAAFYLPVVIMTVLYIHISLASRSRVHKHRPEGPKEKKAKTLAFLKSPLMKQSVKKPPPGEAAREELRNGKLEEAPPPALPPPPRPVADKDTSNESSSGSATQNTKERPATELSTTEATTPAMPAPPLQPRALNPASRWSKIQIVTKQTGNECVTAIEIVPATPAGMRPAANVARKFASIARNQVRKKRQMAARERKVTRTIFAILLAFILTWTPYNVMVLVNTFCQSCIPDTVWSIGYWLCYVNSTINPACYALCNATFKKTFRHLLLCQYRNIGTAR
Kind of experiment: Displacement of [3H]quinuclidinyl benzylate from human muscarinic M4 receptor expressed in CHO cells at 10 uM. In kind it is cell-based.

Experiment [7] concerns the target T4, Muscarinic acetylcholine receptor M2 (Homo sapiens) (UniProt P08172).
T4 sequence (whole entry): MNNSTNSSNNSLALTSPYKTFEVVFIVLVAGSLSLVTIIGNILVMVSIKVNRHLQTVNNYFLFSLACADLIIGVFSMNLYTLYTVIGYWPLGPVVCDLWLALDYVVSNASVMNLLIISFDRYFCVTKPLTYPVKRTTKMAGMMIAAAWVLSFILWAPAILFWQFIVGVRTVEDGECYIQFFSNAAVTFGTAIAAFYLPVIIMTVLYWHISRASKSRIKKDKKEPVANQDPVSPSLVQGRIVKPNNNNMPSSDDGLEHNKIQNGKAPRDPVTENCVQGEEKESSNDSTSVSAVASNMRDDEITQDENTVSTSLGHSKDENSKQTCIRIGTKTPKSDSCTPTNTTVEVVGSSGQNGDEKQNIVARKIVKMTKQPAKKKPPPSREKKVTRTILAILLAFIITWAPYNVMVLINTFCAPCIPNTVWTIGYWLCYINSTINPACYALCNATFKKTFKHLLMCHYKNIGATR
Kind of experiment: Displacement of [3H]quinuclidinyl benzylate from human muscarinic M2 receptor expressed in CHO cells at 10 uM. In kind it is cell-based. An outline of the steps:
as §1

Neuronal acetylcholine receptor subunit alpha-7, sequence (Q05941 whole entry): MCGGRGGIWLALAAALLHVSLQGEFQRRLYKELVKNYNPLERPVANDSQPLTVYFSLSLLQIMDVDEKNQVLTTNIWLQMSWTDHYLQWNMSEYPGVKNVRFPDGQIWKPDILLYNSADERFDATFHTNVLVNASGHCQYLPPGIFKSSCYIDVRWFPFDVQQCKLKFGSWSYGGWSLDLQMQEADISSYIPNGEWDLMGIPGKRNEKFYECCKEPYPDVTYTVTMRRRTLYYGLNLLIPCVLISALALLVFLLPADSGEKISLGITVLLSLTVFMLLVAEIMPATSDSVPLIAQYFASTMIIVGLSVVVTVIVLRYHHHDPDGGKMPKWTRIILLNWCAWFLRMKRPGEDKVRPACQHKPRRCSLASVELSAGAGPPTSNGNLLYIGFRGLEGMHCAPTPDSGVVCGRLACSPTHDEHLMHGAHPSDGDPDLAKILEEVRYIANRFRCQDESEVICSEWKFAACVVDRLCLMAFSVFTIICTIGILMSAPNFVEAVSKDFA
Muscarinic acetylcholine receptor M3 (Homo sapiens), sequence (P20309 whole entry, looked up): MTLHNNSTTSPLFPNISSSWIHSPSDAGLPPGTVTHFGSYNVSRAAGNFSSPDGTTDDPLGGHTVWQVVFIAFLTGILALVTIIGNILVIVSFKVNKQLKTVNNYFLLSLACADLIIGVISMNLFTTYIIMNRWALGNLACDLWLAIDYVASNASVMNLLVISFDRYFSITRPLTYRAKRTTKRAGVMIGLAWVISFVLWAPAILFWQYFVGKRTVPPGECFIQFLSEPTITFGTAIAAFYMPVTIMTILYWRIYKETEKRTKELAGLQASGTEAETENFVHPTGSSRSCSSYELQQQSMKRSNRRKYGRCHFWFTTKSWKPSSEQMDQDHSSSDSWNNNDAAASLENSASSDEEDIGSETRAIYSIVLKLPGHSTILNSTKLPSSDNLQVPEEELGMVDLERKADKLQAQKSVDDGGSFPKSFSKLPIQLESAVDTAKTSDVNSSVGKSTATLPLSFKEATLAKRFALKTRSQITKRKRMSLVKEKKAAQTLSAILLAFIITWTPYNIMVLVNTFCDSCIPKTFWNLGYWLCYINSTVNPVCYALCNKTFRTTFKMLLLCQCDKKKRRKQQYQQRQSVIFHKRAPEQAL
Neuronal acetylcholine receptor; alpha4/beta2, sequence (P09483 whole entry): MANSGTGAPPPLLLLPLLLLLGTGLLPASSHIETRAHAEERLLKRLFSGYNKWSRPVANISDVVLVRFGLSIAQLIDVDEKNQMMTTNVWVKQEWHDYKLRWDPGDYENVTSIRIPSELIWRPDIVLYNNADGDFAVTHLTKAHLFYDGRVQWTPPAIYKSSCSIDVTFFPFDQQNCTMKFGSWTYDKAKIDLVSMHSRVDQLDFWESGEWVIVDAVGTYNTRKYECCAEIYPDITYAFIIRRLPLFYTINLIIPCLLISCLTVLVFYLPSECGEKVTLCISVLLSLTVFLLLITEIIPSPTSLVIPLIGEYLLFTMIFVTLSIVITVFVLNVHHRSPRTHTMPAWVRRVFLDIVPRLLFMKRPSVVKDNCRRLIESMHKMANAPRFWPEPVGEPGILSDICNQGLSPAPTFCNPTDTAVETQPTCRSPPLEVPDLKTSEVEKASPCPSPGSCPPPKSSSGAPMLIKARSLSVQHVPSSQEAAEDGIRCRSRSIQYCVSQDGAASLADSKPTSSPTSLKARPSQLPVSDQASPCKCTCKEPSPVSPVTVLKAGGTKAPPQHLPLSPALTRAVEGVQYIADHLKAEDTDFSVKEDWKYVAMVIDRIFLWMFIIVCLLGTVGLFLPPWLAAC
Neuronal acetylcholine receptor; alpha4/beta2, sequence (P12390 whole entry): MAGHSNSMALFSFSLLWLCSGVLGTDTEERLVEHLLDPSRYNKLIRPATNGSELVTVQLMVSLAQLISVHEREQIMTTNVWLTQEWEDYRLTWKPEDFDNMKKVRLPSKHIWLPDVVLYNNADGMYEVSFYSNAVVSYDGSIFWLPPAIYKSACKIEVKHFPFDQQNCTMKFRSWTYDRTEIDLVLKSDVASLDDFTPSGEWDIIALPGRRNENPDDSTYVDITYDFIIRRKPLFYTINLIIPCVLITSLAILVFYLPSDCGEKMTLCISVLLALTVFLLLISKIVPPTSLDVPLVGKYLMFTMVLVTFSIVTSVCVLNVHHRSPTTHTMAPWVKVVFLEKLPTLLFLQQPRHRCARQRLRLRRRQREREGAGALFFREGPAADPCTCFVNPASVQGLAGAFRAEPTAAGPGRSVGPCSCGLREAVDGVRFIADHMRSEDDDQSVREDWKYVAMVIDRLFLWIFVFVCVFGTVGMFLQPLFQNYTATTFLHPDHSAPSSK

With `CC1=NO[C@@H]([C@@H]2CCCN2)C1`, the pKi in experiment [1] was 4.40; in experiment [5], 4.74. Further, the Activity in experiment [2], in experiment [3], in experiment [4], in experiment [6] and in experiment [7] was below 50% in each case.
In the case of `BrC1=NO[C@@H]([C@@H]2CCCN2)C1`, the figures for the pKi in experiment [1] and in experiment [5] were 4.46 and 5.38, respectively. Besides, the Activity in experiment [2], in experiment [3], in experiment [4], in experiment [6] and in experiment [7] was below 50% in each case.
Turning to `COC1=NO[C@@H]([C@@H]2CCCN2)C1`, the negative logarithm of the Ki (pKi) in experiment [1] was 3.56; in experiment [5] it was 4.55. Besides, the Activity in experiment [2], in experiment [3], in experiment [4], in experiment [6] and in experiment [7] was below 50% throughout.
`CC(C)(C)OC1=NO[C@H]([C@@H]2CCCN2)C1`: the pKi in experiment [1] is below 3.30; in experiment [5], 3.74. Moreover, the Activity in experiment [2], in experiment [3], in experiment [4], in experiment [6] and in experiment [7] was below 50% each time.
In the case of `COC1=NO[C@H]([C@@H]2CCCN2)C1`, the results for the pKi in experiment [1] and in experiment [5] were 4.95 and 4.30, respectively. In addition, the Activity in experiment [2], in experiment [3], in experiment [4], in experiment [6] and in experiment [7] was below 50% in each case.
In the case of `COC1=NO[C@@H]([C@@H]2CCCN2C)C1`, the figures for the pKi in experiment [1] and in experiment [5] were 5.54 and 4.99, respectively. The Activity in experiment [2], in experiment [3], in experiment [4], in experiment [6] and in experiment [7] was below 50% in each case.
Regarding `CC1=NO[C@@H]([C@@H]2CCCN2C)C1`, the pKi is 3.49 in experiment [1] and 4.92 in experiment [5]. The Activity in experiment [2], in experiment [3], in experiment [4], in experiment [6] and in experiment [7] was below 50% throughout.
As for `CN1CCC[C@H]1[C@H]1CC(Br)=NO1`, the pKi in experiment [1] is 4.37; in experiment [5] it was 5.42. Further, the Activity in experiment [2], in experiment [3], in experiment [4], in experiment [6] and in experiment [7] was below 50% in each case.
For the compound `CC1=NO[C@H]([C@@H]2CCCN2)C1`, the pKi was 6.36 in experiment [1] and 5.29 in experiment [5]. Further, the Activity in experiment [2], in experiment [3], in experiment [4], in experiment [6] and in experiment [7] was below 50% throughout.

The record behind these values is ChEMBL document CHEMBL1629483, “Synthesis of novel chiral Δ2-isoxazoline derivatives related to ABT-418 and estimation of their affinity at neuronal nicotinic acetylcholine receptor subtypes” (Eur J Med Chem, 2010).
